# Measured values reported in ChEMBL document CHEMBL1154928, “SAR and optimization of thiazole analogs as potent stearoyl-CoA desaturase inhibitors” (Bioorg Med Chem Lett, 2010).
# pIC50: −log10 of the molar value. Active and inactive are the calls of the source. The rule behind the calls is not given here.
# Key:
# [1] = target: T1, Acyl-CoA desaturase 1 (Rattus norvegicus, UniProt P07308); test: Inhibition of SCD1 in Wistar rat liver microsome assessed as [3H]stearoyl-CoA to [3H]oleoyl-CoA conversion pretreated 1 hr before [3H]stearoyl-CoA addition measured after 60 mins by HPLC based scintillation assay; format: microsomes
# T1 sequence (P07308 whole entry): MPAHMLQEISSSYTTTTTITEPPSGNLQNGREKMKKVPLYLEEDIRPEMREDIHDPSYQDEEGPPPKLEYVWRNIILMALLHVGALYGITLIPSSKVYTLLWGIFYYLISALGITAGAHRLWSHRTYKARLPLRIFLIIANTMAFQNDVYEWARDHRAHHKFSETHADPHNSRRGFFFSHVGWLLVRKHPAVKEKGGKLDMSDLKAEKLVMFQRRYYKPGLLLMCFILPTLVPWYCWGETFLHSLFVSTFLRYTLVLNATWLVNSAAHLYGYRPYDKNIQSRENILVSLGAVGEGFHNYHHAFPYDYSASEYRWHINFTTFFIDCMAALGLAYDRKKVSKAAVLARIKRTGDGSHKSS
# [2] = target: T2, Stearoyl-CoA desaturase (Homo sapiens, UniProt O00767); test: Inhibition of SCD1 in human HepG2 cells assessed as [14C]stearic acid to [14C]oleic acid conversion pretreated 15 mins before [14C]stearic acid addition measured after 4 hrs by HPLC based scintillation assay; format: cell-based
# T2 sequence (O00767 whole entry): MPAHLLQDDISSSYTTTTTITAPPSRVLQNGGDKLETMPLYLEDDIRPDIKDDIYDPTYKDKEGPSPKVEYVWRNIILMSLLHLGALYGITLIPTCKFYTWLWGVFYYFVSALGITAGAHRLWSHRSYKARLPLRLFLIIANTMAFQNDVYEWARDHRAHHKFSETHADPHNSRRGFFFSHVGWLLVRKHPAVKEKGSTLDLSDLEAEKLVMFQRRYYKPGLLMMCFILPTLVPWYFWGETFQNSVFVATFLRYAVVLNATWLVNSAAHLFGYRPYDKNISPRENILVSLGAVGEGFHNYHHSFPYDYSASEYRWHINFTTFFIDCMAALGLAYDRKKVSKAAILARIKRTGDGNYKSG
# [3] = tested on: Mus musculus; test: Inhibition of SCD in po dosed C57BL/6 mouse liver assessed as [14C]stearic acid to [14C]oleic acid conversion after 3 hrs by liver SCD activity index; format: functional; conditions: C57BL6, Liver
# Summary of the method: (§1)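 In vivo SCD activity was measured in mice fed a high carbohydrate diet and dosed orally. At 3 h, [1-14C]-stearic acid tracer was given intravenously and its conversion to [1-14C]-oleic acid in liver lipids was followed. The SCD activity index is the 14C-oleic/14C-stearic acid ratio. Liver compound concentration was also measured, and the ED50 was derived from the dose-response.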
# [4] = tested on: Mus musculus; test: Toxicity in C57BL/6 mouse assessed as partial eye closure at 0.2 mg/kg, po dosed QD for 7 days; format: organism-based, C57BL6; set-up: dose 0.2 mg/kg, route oral; conditions: in vivo, 168 h
# [5] = tested on: Mus musculus; test: Toxicity in C57BL/6 mouse assessed as progressive alopecia at 0.2 mg/kg, po dosed QD for 7 days; format: organism-based, C57BL6; set-up: dose 0.2 mg/kg, route oral; conditions: in vivo, 168 h
# [6] = Oral bioavailability in C57BL/6 mouse at 10 mg/kg; format: ADME, organism-based, C57BL6; conditions: in vivo
# [7] = AUC (0 to 24 hrs) in C57BL/6 mouse at 10 mg/kg, po; format: ADME, organism-based, C57BL6; set-up: time < 24 hr, dose 10 mg/kg, route oral; conditions: plasma
# [8] = tested on: Mus musculus; test: Inhibition of SCD in C57BL/6 mouse liver assessed as [14C]stearic acid to [14C]oleic acid conversion at 1 mg/kg, po after 3 hrs by liver SCD activity index; format: functional; conditions: C57BL6, Liver; summary of the method: as §1
# [9] = Drug level in C57BL/6 mouse liver at 0.3 mg/ kg, po after 3 hrs; format: ADME, organism-based, C57BL6; set-up: dose 0.3 mg/ kg, route oral; conditions: read-out: Drug uptake; summary of the method: as §1
# [10] = Drug level in C57BL/6 mouse liver at 1 mg/ kg, po after 3 hrs; format: ADME, organism-based, C57BL6; set-up: dose 1 mg/ kg, route oral; conditions: read-out: Drug uptake; summary of the method: as §1
# [11] = Drug level in C57BL/6 mouse blood at 0.1 mg/ kg, po after 3 hrs; format: ADME, organism-based, C57BL6; set-up: dose 0.1 mg/ kg, route oral; conditions: read-out: Drug uptake
# [12] = Drug level in C57BL/6 mouse blood at 0.3 mg/ kg, po after 3 hrs; format: ADME, organism-based, C57BL6; set-up: dose 0.3 mg/ kg, route oral; conditions: read-out: Drug uptake
# [13] = Drug level in C57BL/6 mouse blood at 1 mg/ kg, po after 3 hrs; format: ADME, organism-based, C57BL6; set-up: dose 1 mg/ kg, route oral; conditions: read-out: Drug uptake
# [14] = Plasma concentration in C57BL/6 mouse at 0.3 mg/kg, po dosed QD for 3 days and measured on day 3; format: ADME, organism-based, C57BL6; set-up: dose 0.3 mg/kg, route oral
# Summary of the method: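 C57BL6 mice on a high fat diet were dosed orally once daily for 3 days at 0.3 mg/kg. Plasma was sampled on day 3 at the terminal 24 h post-dose point.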
# [15] = tested on: Mus musculus; test: Antiobesity activity in C57BL/6 mouse assessed as reduction in high fat diet-induced body weight gain at 0.2 mg/kg, po dosed QD for 4 weeks relative to control; format: functional, C57BL6; set-up: scale not given: the % may be the effect or the level left
# [16] = tested on: Mus musculus; test: Antidiabetic activity in C57BL/6 mouse assessed as reduction in plasma glucose level at 0.2 mg/kg, po dosed QD for 4 weeks; format: functional, C57BL6; set-up: scale not given: the % may be the effect or the level left
# [17] = tested on: Mus musculus; test: Antidiabetic activity in C57BL/6 mouse assessed as reduction in insulin level at 0.2 mg/kg, po dosed QD for 4 weeks; format: functional, C57BL6; set-up: scale not given: the % may be the effect or the level left
# [18] = Drug level in C57BL/6 mouse liver at 0.1 mg/ kg, po after 3 hrs; format: ADME, organism-based, C57BL6; set-up: dose 0.1 mg/ kg, route oral; conditions: read-out: Drug uptake; summary of the method: as §1
# [19] = Plasma concentration in C57BL/6 mouse at 10 mg/kg, po after 6 hrs; format: ADME, organism-based, C57BL6; set-up: dose 10 mg/kg, route oral
# Summary of the method: (§2)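 Tissue distribution was measured in C57BL6 mice 6 h after a single 10 mg/kg oral dose. Compound levels were determined in liver, adipose tissue and plasma, and tissue-to-plasma ratios were calculated.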
# [20] = Biodistribution in C57BL/6 mouse liver at 10 mg/kg, po after 6 hrs; format: ADME, organism-based, C57BL6; set-up: dose 10 mg/kg, route oral; conditions: read-out: Drug uptake; summary of the method: as §2
# [21] = Biodistribution in C57BL/6 mouse adipose tissue at 10 mg/kg, po after 6 hrs; format: ADME, organism-based, C57BL6; set-up: dose 10 mg/kg, route oral; conditions: read-out: Drug uptake; summary of the method: as §2
# [22] = Biodistribution in C57BL/6 mouse skin at 10 mg/kg, po after 6 hrs; format: ADME, organism-based, C57BL6, Zone of skin; set-up: dose 10 mg/kg, route oral; conditions: read-out: Drug uptake
# [23] = Ratio of drug level in liver to plasma in C57BL/6 mouse at 10 mg/kg, po after 6 hrs; format: ADME, organism-based, C57BL6; set-up: dose 10 mg/kg, route oral; summary of the method: as §2
# [24] = Ratio of drug level in adipose tissue to plasma in C57BL/6 mouse at 10 mg/kg, po after 6 hrs; format: ADME, organism-based, C57BL6; set-up: dose 10 mg/kg, route oral; summary of the method: as §2
# [25] = tested on: Mus musculus; test: Inhibition of SCD in C57BL/6 mouse liver assessed as [14C]stearic acid to [14C]oleic acid conversion at 0.1 mg/kg, po after 3 hrs by liver SCD activity index; format: functional, organism-based; set-up: dose 0.1 mg/kg; conditions: C57BL6; summary of the method: as §1
# [26] = tested on: Mus musculus; test: Inhibition of SCD in C57BL/6 mouse liver assessed as [14C]stearic acid to [14C]oleic acid conversion at 0.3 mg/kg, po after 3 hrs by liver SCD activity index; format: functional; conditions: C57BL6, Liver; summary of the method: as §1
structure (smiles),measurement,setting,value
NC(=O)c1cnc(N2CC[C@H](Oc3ccccc3C(F)(F)F)C2)s1,pIC50,[1],7.92
same,pIC50,[2],7.08
O=C1CCCN1c1cnc(N2CCC(Oc3ccccc3C(F)(F)F)CC2)s1,pIC50,[1],6.79
same,pIC50,[2],6.76
FC(F)(F)c1ccccc1OC1CCN(c2ncc(-c3nnco3)s2)CC1,pIC50,[1],7.47
same,pIC50,[2],7.19
NC(=O)c1cnc(N2CCN(C(=O)c3ccccc3C(F)(F)F)CC2)s1,ED50,[3],3 mg/kg
same,Activity,[4],Toxic
same,Activity,[5],Toxic
same,pIC50,[1],6.97
same,pIC50,[2],6.60
NS(=O)(=O)c1cnc(N2CCC(Oc3ccccc3C(F)(F)F)CC2)s1,pIC50,[1],7.39
same,pIC50,[2],5.99
NC(=O)c1cc(N2CCC(Oc3ccccc3C(F)(F)F)CC2)no1,pIC50,[1],8.10
same,pIC50,[2],7.85
FC(F)(F)c1ccccc1OC1CCN(c2ncc(-c3ncco3)s2)CC1,pIC50,[1],7.85
same,pIC50,[2],7.26
FC(F)(F)c1ccccc1OC1CCN(c2ncc(-c3ncon3)s2)CC1,pIC50,[1],8.40
same,pIC50,[2],7.80
same,bioavailability,[6],33%
same,AUC(0-t) at 24 h,[7],2.9 µM·h
NC(=O)c1cnc(N2CCN(Cc3ccccc3C(F)(F)F)CC2)s1,pIC50,[1],7.12
same,pIC50,[2],6.82
NC(=O)c1nc(N2CCC(Oc3ccccc3C(F)(F)F)CC2)no1,pIC50,[1],5.79
NC(=O)c1nnc(N2CCC(Oc3ccccc3C(F)(F)F)CC2)o1,pIC50,[1],7.08
same,pIC50,[2],6.70
COC(=O)Nc1cnc(N2CCC(Oc3ccccc3C(F)(F)F)CC2)s1,pIC50,[1],6.12
same,pIC50,[2],6.11
NC(=O)c1cnc(N2CCC(Sc3ccccc3C(F)(F)F)CC2)s1,pIC50,[1],8.40
same,pIC50,[2],7.62
NC(=O)c1nnc(N2CCC(Oc3ccccc3C(F)(F)F)CC2)s1,pIC50,[1],8.52
same,pIC50,[2],8.15
NC(=O)c1cnc(N2CCC(Oc3ccccc3C(F)(F)F)CC2)s1,pIC50,[1],8.52
same,pIC50,[2],8.00
NC(=O)c1csc(N2CCC(Oc3ccccc3C(F)(F)F)CC2)n1,pIC50,[1],6.17
same,pIC50,[2],5.19
NC(=O)Nc1cnc(N2CCC(Oc3ccccc3C(F)(F)F)CC2)s1,pIC50,[1],6.82
Cc1nnc(-c2cnc(N3CCC(Oc4ccccc4C(F)(F)F)CC3)s2)s1,pIC50,[1],6.12
NC(=O)c1cnc(N2CC[C@@H](Oc3ccccc3C(F)(F)F)C2)s1,pIC50,[1],< 4.70
OCc1nc(-c2cnc(N3CCC(Oc4ccccc4C(F)(F)F)CC3)s2)no1,inhibition in vivo at 1 mg/kg,[8],89%
same,concentration at 3 h,[9],1900 nM
same,concentration at 3 h,[10],5700 nM
same,concentration at 3 h,[11],< 25 nM
same,concentration at 3 h,[12],< 25 nM
same,concentration at 3 h,[13],180 nM
same,ED50,[3],0.3 mg/kg
same,concentration at 72 h,[14],180 nM
same,Activity,[15],24%
same,Activity,[16],24%
same,Activity,[17],4%
same,Activity,[4],Toxic
same,Activity,[5],Toxic
same,concentration at 3 h,[18],600 nM
same,pIC50,[1],9.00
same,pIC50,[2],9.00
same,bioavailability,[6],48%
same,AUC(0-t) at 24 h,[7],16.8 µM·h
same,concentration at 6 h,[19],1100 nM
same,concentration at 6 h,[20],6700 nM
same,concentration at 6 h,[21],8900 nM
same,concentration at 6 h,[22],1800 nM
same,Kp at 6 h,[23],6
same,Kp at 6 h,[24],8
same,inhibition,[25],inactive
same,inhibition in vivo at 0.3 mg/kg,[26],45%
Cc1nc(-c2cnc(N3CCC(Oc4ccccc4C(F)(F)F)CC3)s2)no1,pIC50,[1],7.82
same,pIC50,[2],7.41
same,bioavailability,[6],24%
same,AUC(0-t) at 24 h,[7],3.5 µM·h
NC(=O)c1cnc(N2CCN(S(=O)(=O)c3ccccc3C(F)(F)F)CC2)s1,pIC50,[1],< 5.52
NC(=O)c1nnc(N2CCC(Oc3ccccc3C(F)(F)F)CC2)[nH]1,pIC50,[1],6.90
same,pIC50,[2],5.55
